T cruzi growth-1 = T. cruzi intracellular proliferation inhibitors, primary screen, cell-based, beta-gal Tulahuen parasites, NIH3T3 host, luminescence; T. cruzi beta-gal in NIH3T3, GalScreen luminescence, 90 h; inhibition, % at 8.34 µM; AID 624255, 2012; actives 5.9% (n = 77,000);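 active = mean inhibition above about 93%, with at least 55% of replicates each passing it, limit read from the data, passing the limit was not always enough; inconclusive = only one of those two conditions holds; inactive = neither condition holds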
Pf Dd2 growth = P. falciparum Dd2 growth inhibitors, primary screen, SYBR Green fluorescence, single dose replicates. 72 h; stronger effect = lower value. activity change, % at 10 µM. actives 2.3% (n = 94,000). AID 1159554, 2015; in the data active = activity change below about -80%; inconclusive = no clear call, values can overlap the other calls
IDH1 R132H inh = inhibitors of IDH1 R132H reductase, primary screen, biochemical, plate reader, single point; Isocitrate dehydrogenase [NADP] cytoplasmic (Homo sapiens), O75874; diaphorase/resazurin fluorescence, 60 min; inhibition, % at 10 µM; actives 0.18% (n = 70,000); AID 624101, 2012; in the data active = inhibition above about 34%; inconclusive = no clear call, values can overlap the other calls; inactive = below about 11%;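 also: 0% = DMSO and 100% = no enzyme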
Target sequence (O75874 whole entry R132H): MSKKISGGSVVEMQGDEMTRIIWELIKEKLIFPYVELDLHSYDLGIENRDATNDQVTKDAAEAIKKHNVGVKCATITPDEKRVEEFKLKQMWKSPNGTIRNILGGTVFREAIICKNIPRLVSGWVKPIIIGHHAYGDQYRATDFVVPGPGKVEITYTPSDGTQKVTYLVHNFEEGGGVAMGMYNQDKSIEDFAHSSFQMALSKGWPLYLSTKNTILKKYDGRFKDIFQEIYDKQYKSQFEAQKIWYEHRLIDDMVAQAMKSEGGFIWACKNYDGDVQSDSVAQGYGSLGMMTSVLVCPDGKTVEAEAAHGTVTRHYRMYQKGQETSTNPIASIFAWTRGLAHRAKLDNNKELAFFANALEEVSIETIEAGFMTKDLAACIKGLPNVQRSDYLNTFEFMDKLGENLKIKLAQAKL
KDM4C inh = inhibitors of GASC-1 (KDM4C) histone demethylase, primary screen, biochemical, single concentration HTS. GST-KDM4C 2-372, H3K9me3 peptide, LANCE TR-FRET. inhibition, % at 12.5 µM. actives 0.15% (n = 96,000). AID 720574, 2013;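 active = mean replicate inhibition above about 25%, with at least 55% of replicates also reaching it, limit read from the data, passing the limit was not always enough; inconclusive = only one of those two conditions met; inactive = neither condition met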
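reagent = H3K9me3 peptide substrate, Fe(II), 2-oxoglutarate | system = GST-tagged GASC-1 (JMJD2C) catalytic fragment, aa 2-372 | amount = enzyme final amount 10 nM | read-out = Fall in 671/618 emission ratio as inhibition | medium = HEPES buffer, pH 7.5, plus ascorbate | schedule = 30 min reaction, 60 min detection, RT | measured by = LANCE TR-FRET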
T cruzi growth-2 = T. cruzi intracellular proliferation inhibitors, confirmation, cell-based, NIH3T3 host, beta-gal parasite, luminescence, cherry-pick; shares compounds with T cruzi growth-1; T. cruzi beta-gal in NIH3T3, GalScreen luminescence, 90 h; inhibition, % at 8.35 µM; actives 72% (n = 5,600); AID 651739, 2012;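 active = mean replicate inhibition above about 95% and at least 55% of replicates individually reaching it, limit read from the data; inconclusive = only one of the two criteria is met; inactive = neither criterion is met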
T cruzi growth-3 = inhibitors of intracellular T. cruzi replication, confirmation, NIH3T3 host cells, beta-gal parasites, cherry-pick, set 2; shares compounds with T cruzi growth-1; T. cruzi beta-gal in NIH3T3, GalScreen luminescence, 90 h; inhibition, % at 2.09 µM; actives 21% (n = 5,600);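 active = mean inhibition above about 95%, with at least 55% of replicates also reaching it, limit read from the data; inconclusive = meets just one of the two conditions; inactive = meets neither condition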;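 also: plate controls were neutral control median for no effect and positive control median for full effect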
NIH3T3 tox = cytotoxicity in mouse NIH/3T3 fibroblasts, confirmation, cytotoxicity control for T. cruzi proliferation inhibitor project, cell-based, cherry-pick, single point; shares compounds with T cruzi growth-1; NIH/3T3 viability, CellTiter-Glo ATP luminescence, 90 h; cytotoxicity (signal decrease), % at 8.35 µM; actives 14% (n = 5,600); AID 651742, 2012;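 active = mean signal decrease across replicates above about 35% based on untreated-well scatter, with enough replicates individually passing, limit read from the data; inconclusive = no rule stated though some were filed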;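 also: 0% = median of neutral control wells and 100% = median of positive control wells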
3T3 cytotox 2 = NIH/3T3 fibroblast cytotoxicity, confirmation, cytotoxicity control, cell-based, cherry-pick, single point, set 2; shares compounds with T cruzi growth-1; NIH/3T3 viability, CellTiter-Glo ATP luminescence, 90 h; inhibition, % at 24.9 µM; actives 56% (n = 5,600); AID 651744, 2012;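 active = mean loss of cell viability signal at or above a set limit, and enough replicates individually reaching it; inconclusive = meets only the mean limit or only the replicate share; inactive = meets neither condition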;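 also: 0% = median of neutral control wells and 100% = median of positive control wells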
Starred values were filed as active, the others as inactive; ? = inconclusive; . = not tested or not shown. Sampled rows, rich in hits. Any-hit rate of the full collection: about 5.8%.

SMILES	T cruzi growth-1	Pf Dd2 growth	IDH1 R132H inh	KDM4C inh	T cruzi growth-2	T cruzi growth-3	NIH3T3 tox	3T3 cytotox 2
C[C@@H]1CN([C@@H](C)CO)S(=O)(=O)c2ccc(-c3cccnc3)cc2O[C@@H]1CN(C)C	?	24	-2	1	97*	92	8	10
CS(=O)(=O)N(CC(=O)NC1CCCCC1)c1ccc2c3c(cccc13)CC2	.	.	0	.	.	.	.	.
Cc1cccc(S(=O)(=O)N2C[C@@H](O)COC[C@@H]3O[C@@H](CC(=O)Nc4ccc(-c5ccccc5)cc4)CC[C@H]32)c1	72	-61	.	-1	.	.	.	.
C[C@H]1CN([C@@H](C)CO)S(=O)(=O)c2ccc(Br)cc2O[C@@H]1CN(C)Cc1cccc(F)c1	?	-30	.	3	99*	65	32	103*
COCCN(C[C@@H]1[C@@H](c2ccccc2)[C@H](CO)N1C(C)=O)C(=O)c1ccccc1	11	8	.	-4	.	.	.	.
C[C@H](CO)N1C[C@H](C)[C@@H](CN(C)S(=O)(=O)c2cccs2)OCCCC[C@H](C)Oc2ccc(NC(=O)Nc3ccc(C(F)(F)F)cc3)cc2C1=O	97*	-46	-1	1	102*	117*	33	26*
O=C(Nc1cc(F)ccc1F)N1CCCCN2[C@@H](CO)[C@@H](c3ccc(-c4cncnc4)cc3)[C@@H]2C1	108*	16	.	1	-6	-13	-31	-6
Cc1ccc2ccc(C(Nc3ccccn3)c3ccc(Cl)c(Cl)c3)c(O)c2n1 (stereo unspecified)	.	.	0	.	.	.	.	.
O=C(CC1CC1)Nc1ccc2c(c1)[C@@H]1C[C@@H](CC(=O)N3CCCCC3)O[C@H](CO)[C@@H]1O2	110*	18	-1	3	19	-45	-10	2
Cc1ccc(-n2c(SCC(=O)Nc3ccc(Br)cc3)nnc2-c2ccco2)cc1	.	.	0	.	.	.	.	.
C[C@H](CO)N1C[C@H](C)[C@@H](CN(C)Cc2cccnc2)OCc2ccccc2-c2c(n(C)c3ccccc23)C1=O	?	-10	.	2	75	44	16	25
O=C(Nc1cc(Cl)cc(Cl)c1)N1CCC(n2cccc2)CC1	.	.	3	.	.	.	.	.
C[C@H]1CN([C@@H](C)CO)S(=O)(=O)c2ccc(-c3ccncc3)cc2O[C@H]1CN(C)Cc1ccccc1	82	-35	1	5	.	.	.	.
O=C(CCCCC(=O)N/N=C/c1ccc(CO)o1)NO	.	.	-1	.	.	.	.	.
COCC#Cc1ccc([C@H]2[C@H]3CN(S(=O)(=O)c4ccccc4C)CCCCN3[C@H]2CO)cc1	95	-24	.	-2	.	.	.	.
C[C@H](CO)N1C[C@H](C)[C@H](CN(C)C(=O)Nc2ccc3c(c2)OCO3)OCCCC[C@H](C)Oc2ccc(NC(=O)Nc3ccccc3)cc2C1=O	114*	9	.	-1	112*	55	-15	-20
CCCNC(=O)[C@H]1[C@H](CO)[C@H]2Cn3c(ccc(-c4cccc(OC)c4)c3=O)[C@@H]1N2CCC	79	0	.	-1	.	.	.	.
O=C(CSc1nnc(-c2ccc(Cl)cc2)n1-c1ccc(F)cc1)N1CCOCC1	.	.	0	.	.	.	.	.
C[C@H](CO)N1C[C@H](C)[C@@H](CN(C)S(=O)(=O)c2cccs2)Oc2ccc(NC(=O)Nc3ccc(F)cc3)cc2C1=O	-49	-15	1	-2	.	.	.	.
C[C@@H]1CN([C@@H](C)CO)C(=O)c2c(c3ccccc3n2C)-c2ccccc2CO[C@@H]1CN(C)S(=O)(=O)c1cn(C)cn1	?	1	-3	-1	8	-50	1	31*
O=C(Nc1ccccc1F)N1CCCCN2[C@@H](CO)[C@H](c3ccc(-c4cccnc4)cc3)[C@@H]2C1	102*	10	.	0	106*	40	-10	34*
CCOC(=O)c1sc(NC(=O)CSc2nc3c(c(C(F)(F)F)n2)CCCC3)c(C#N)c1C	.	.	0	.	.	.	.	.
COCC(=O)N(C)C[C@H]1Oc2cc(C#Cc3ccccc3)ccc2S(=O)(=O)N([C@@H](C)CO)C[C@@H]1C	25	-76	5	-1	.	.	.	.
CC(C)CC#Cc1cnc2c(c1)C(=O)N([C@@H](C)CO)C[C@@H](C)[C@@H](CN(C)Cc1ccccc1F)O2	?	-20	-2	-4	107*	89	?	32*
CCS(=O)(=O)N1[C@H](CO)[C@@H](c2ccc(C#Cc3ccccc3F)cc2)[C@@H]1C#N	?	-63	.	-1	107*	109*	-1	5
SMILES	T cruzi growth-1	Pf Dd2 growth	IDH1 R132H inh	KDM4C inh	T cruzi growth-2	T cruzi growth-3	NIH3T3 tox	3T3 cytotox 2
C[C@H]1CN([C@@H](C)CO)C(=O)c2cccc(NC(=O)c3ccncc3)c2O[C@@H]1CN(C)Cc1ccc(C(=O)Nc2ccccc2N)cc1	98*	-70	0	0	108*	101*	6	47*
C[C@H](CO)N1C[C@H](C)[C@@H](CN(C)Cc2ccncc2)Oc2c(NC(=O)CCCCCC(=O)Nc3ccccc3N)cccc2C1=O	46	-29	.	-1	.	.	.	.
C[C@@H]1CN([C@H](C)CO)C(=O)c2cccc(NC(=O)Nc3ccccc3)c2O[C@H]1CN(C)Cc1ccc(C(=O)Nc2ccccc2N)cc1	91	-78	0	-3	.	.	.	.
COc1ccccc1C#Cc1ccc([C@H]2[C@@H](CO)N3CCCCN(C(=O)C4CC4)C[C@@H]23)cc1	110*	-59	.	.	104*	65	57*	47*
Cc1ccc(-c2nnc3c4ccccc4c(C)nn23)cc1S(N)(=O)=O	.	.	0	.	.	.	.	.
Cc1ccc(S(=O)(=O)N(C)C[C@@H]2Oc3cc(C4=CCCC4)ccc3S(=O)(=O)N([C@@H](C)CO)C[C@H]2C)cc1	.	-61	0	0	.	.	.	.
CS(=O)(=O)N(CC(=O)Nc1ccc(Br)cc1F)c1ccccc1Cl	.	.	1	.	.	.	.	.
C[C@H](CO)N1C[C@H](C)[C@H](CN(C)C(=O)c2cccc(F)c2)Oc2cc(-c3cccc(F)c3)ccc2S1(=O)=O	44	-37	0	-2	.	.	.	.
C[C@H](CO)N1C[C@H](C)[C@H](CN(C)S(=O)(=O)c2ccccc2)OCCCC[C@H](C)Oc2ccc(NC(=O)Nc3ccc(F)cc3)cc2C1=O	109*	-61	0	-1	106*	83	26	?
O=C(C1CC1)N1CC[C@@H]2[C@H]1c1cc(-c3cccc(F)c3)ccc1N[C@@H]2CO	115*	-23	.	4	105*	103*	4	28*
C[C@@H]1CCCCO[C@@H](CN(C)S(=O)(=O)c2ccc(F)cc2)[C@H](C)CN([C@H](C)CO)C(=O)c2cc(NC(=O)C3CCCCC3)ccc2O1	101*	-72	.	0	107*	65	13	-8

Compound activity as filed in PubChem BioAssay.
